# Measurements from paper PMC9391279 (Cell chemical biology, 2022).
# Tests used:
# BRD4(BD2) = settings: read-out: KD,BD2, ref Faivre et al., 2020; cited from earlier work
# BRD4(BD1) = settings: read-out: KD,BD1, ref Faivre et al., 2020; cited from earlier work
# BRD4 in MDA-MB-231 cells [1] = molecular target: T1, BRD4 in MDA-MB-231 cells (Homo sapiens, UniProt O60885); test: BRD4 degradation rescue experiments, MDA-MB-231; format: cell-based, H. sapiens; settings: for Rescue of CS-JQ1-induced BRD4 degradation by co-treatment: MDA-MB-231, co-treatment with CS-JQ1, 5 h; for Rescue of dBET6-induced BRD4 degradation by co-treatment: MDA-MB-231, co-treatment with dBET6, 5 h
# Keap1-BTB domain = Keap1-BTB domain (Homo sapiens, UniProt Q14145); test: TR-FRET ligand displacement assay, Keap1-BTB domain; format: binding
# BRD4 in MCF7 cells [2] = molecular target: T2, BRD4 in MCF7 cells (Homo sapiens, UniProt O60885); test: BRD4 degradation rescue experiments, MCF7; format: cell-based, H. sapiens; settings: for Rescue of CS-JQ1-induced BRD4 degradation by co-treatment: MCF7, co-treatment with CS-JQ1, 5 h; for Rescue of dBET6-induced BRD4 degradation by co-treatment: MCF7, co-treatment with dBET6, 5 h
# BRD4 in MDA-MB-231 cells [3] = molecular target: T1, BRD4 in MDA-MB-231 cells; test: BRD4 ubiquitination by immunoprecipitation / Western blot; format: cell-based, H. sapiens; settings: MDA-MB-231, 5 h
# BRD4 = test: TR-FRET ligand displacement assays with recombinant BRD4; format: binding, human; settings: Figure 4B
# Method in brief: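 Tracer displacement of JQ1-FITC (20 nM) from 4 nM GST-BRD4(BD1) or GST-BRD4(BD2) with 4 nM CoraFluor-1 anti-GST VHH, in HEPES/NaCl/BSA/Tween buffer, pH 7.5. Endogenous BRD4 was tested in clarified MCF7 lysate at 0.8 mg/mL total protein. Floor was a 10 μM reference inhibitor; ceiling was no inhibitor. Four-parameter IC50 fits were converted to KD,app by Cheng-Prusoff using tracer KD,app.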
# BRD4 in MDA-MB-231 cells [4] = molecular target: T1, BRD4 in MDA-MB-231 cells; test: TR-FRET BRD4 quantification, 24-well plate format, MDA-MB-231; format: cell-based, H. sapiens; settings: MDA-MB-231, 5 h treatment, 1 h washout
# BRD4 in MDA-MB-231 cells [5] = molecular target: T1, BRD4 in MDA-MB-231 cells; test: TR-FRET BRD4 quantification, 96-well plate format; format: cell-based, H. sapiens; settings: MDA-MB-231, 30 min to 10 h, 96-well no wash-out
# [6] = system: full-length Keap1 and individual BRD4 bromodomains; format: biochemical; settings: BRD4(BD1) or BRD4(BD2)
# BRD4 in MCF7 cells [7] = molecular target: T2, BRD4 in MCF7 cells; test: TR-FRET BRD4 quantification, 24-well plate format, MCF7; format: cell-based, H. sapiens; settings: MCF7, 5 h treatment, 1 h washout
# Keap1-Kelch domain = Keap1-Kelch domain (Homo sapiens, UniProt Q14145); test: TR-FRET ligand displacement assay, Keap1-Kelch domain; format: binding
# Chain of Keap1-Kelch domain (Q14145 whole entry, the tested form may be a part): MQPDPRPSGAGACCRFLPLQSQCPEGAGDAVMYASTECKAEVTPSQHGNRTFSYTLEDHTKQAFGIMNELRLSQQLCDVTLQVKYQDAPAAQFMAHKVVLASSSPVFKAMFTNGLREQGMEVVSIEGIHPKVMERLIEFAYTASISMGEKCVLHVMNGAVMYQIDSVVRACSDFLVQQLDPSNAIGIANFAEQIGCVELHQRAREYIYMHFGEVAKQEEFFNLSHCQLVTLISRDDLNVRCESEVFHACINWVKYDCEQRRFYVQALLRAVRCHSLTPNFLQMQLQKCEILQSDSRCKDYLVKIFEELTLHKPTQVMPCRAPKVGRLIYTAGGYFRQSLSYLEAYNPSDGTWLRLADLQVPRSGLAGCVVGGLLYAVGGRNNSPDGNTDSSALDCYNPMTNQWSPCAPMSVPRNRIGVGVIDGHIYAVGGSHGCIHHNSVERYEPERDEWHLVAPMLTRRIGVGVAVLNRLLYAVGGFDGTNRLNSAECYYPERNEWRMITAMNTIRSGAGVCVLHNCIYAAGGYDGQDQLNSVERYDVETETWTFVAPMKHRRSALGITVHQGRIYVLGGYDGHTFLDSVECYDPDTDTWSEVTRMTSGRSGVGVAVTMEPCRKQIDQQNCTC
# Chain of Keap1-BTB domain (Q14145 whole entry, the tested form may be a part): as above
Compound,Rescue of CS-JQ1-induced BRD4 degradation by co-treatment (BRD4 in MDA-MB-231 cells [1]),Rescue of CS-JQ1-induced BRD4 degradation by co-treatment (BRD4 in MCF7 cells [2]),Rescue of dBET6-induced BRD4 degradation by co-treatment (BRD4 in MCF7 cells [2]),Rescue of dBET6-induced BRD4 degradation by co-treatment (BRD4 in MDA-MB-231 cells [1]),also measured
"CCS(=O)(=O)Nc1ccc(Oc2ccc(F)cc2F)c(-c2cn(C)c(=O)c3[nH]ccc23)c1 [ABBV-075, ABBV-075 (Mivebresib)]",–,–,–,–,Kd (BRD4(BD2)): 2.5 nM; Kd (BRD4(BD1)): 13.8 nM
"CC1=C(O)C(=O)C=C2C1=CC=C1[C@@]2(C)CC[C@@]2(C)[C@@H]3C[C@](C)(C(=O)O)CC[C@]3(C)CC[C@]12C [CS, celastrol]",reduced CS-JQ1 degradation efficiency,reduced CS-JQ1 degradation efficiency,–,–,–
"CC1=C(O)C(=O)C=C2C1=CC=C1[C@@]2(C)CC[C@@]2(C)[C@@H]3C[C@](C)(C(=O)NCCCOCCOCCOCCCNC(=O)CC4N=C(c5ccc(Cl)cc5)c5c(sc(C)c5C)-n5c(C)nnc54)CC[C@]3(C)CC[C@]12C (stereo partly drawn) [CS-JQ1, (2R,4aS,6aS,12bR,14aS,14bR)-N-(1-(4-(4-chlorophenyl)-2,3,9-trimethyl-6H-thieno[3,2-f][1,2,4]triazolo[4,3-a][1,4]diazepin-6-yl)-2-oxo-7,10,13-trioxa-3-azahexadecan-16-yl)-10-hydroxy-2,4a,6a,9,12b,14a-hexamethyl-11-oxo-1,2,3,4,4a,5,6,6a,11,12b,13,14,14a,14b-tetradecahydropicene-2-carboxamide]",–,–,–,–,Induction of BRD4 ubiquitination (BRD4 in MDA-MB-231 cells [3]): induce BRD4 ubiquitination; Target engagement with BRD4 (in words) (BRD4): validated target engagement with BRD4; BRD4 level by TR-FRET after treatment (in words) (BRD4 in MDA-MB-231 cells [4]): dose-dependent and efficient degradation of BRD4; BRD4 degradation kinetics (in words) (BRD4 in MDA-MB-231 cells [5]): slightly slower kinetics; Ternary complex formation between full-length Keap1 and individual BRD4 bromodomains [6]: could induce ternary complex formation; Affinity for the Keap1 BTB domain (in words) (Keap1-BTB domain; compared with celastrol): slightly improved affinity; BRD4 level by TR-FRET after treatment (in words) (BRD4 in MCF7 cells [7]): dose-dependent and efficient degradation of BRD4; Binding to the Keap1 Kelch domain (in words) (Keap1-Kelch domain): lost the ability to bind
NS(=O)(=O)OC[C@H]1C[C@@H](Nc2ccnc3cc(-c4cccc(SC(F)(F)F)c4)nn23)[C@H](O)[C@@H]1O [MLN7243],restored BRD4 levels,restored BRD4 levels,attenuated,attenuated,–
Cc1ncsc1-c1ccc(CNC(=O)[C@@H]2C[C@@H](O)CN2C(=O)[C@@H](NC(=O)COCCOCCOCCNC(=O)C[C@@H]2N=C(c3ccc(Cl)cc3)c3c(sc(C)c3C)-n3c(C)nnc32)C(C)(C)C)cc1 [MZ1],–,–,–,–,BRD4 degradation kinetics (in words) (BRD4 in MDA-MB-231 cells [5]): slightly slower degradation kinetics
Nc1cccc2c1C(=O)N(C1CCC(=O)NC1=O)C2=O (stereo not drawn) [pomalidomide],–,–,attenuated,attenuated,–

# The next lines start with results.
Rescue of CS-JQ1-induced BRD4 degradation by co-treatment (BRD4 in MDA-MB-231 cells [1]),Rescue of CS-JQ1-induced BRD4 degradation by co-treatment (BRD4 in MCF7 cells [2]),Rescue of dBET6-induced BRD4 degradation by co-treatment (BRD4 in MCF7 cells [2]),Rescue of dBET6-induced BRD4 degradation by co-treatment (BRD4 in MDA-MB-231 cells [1]),Compound,also measured
not altered,–,–,–,"COC(=O)[C@]12CCC(C)(C)C[C@H]1[C@H]1C(=O)C=C3[C@@]4(C)C=C(C#N)C(=O)C(C)(C)[C@@H]4CC[C@@]3(C)[C@]1(C)CC2 [CDDO-Me, bardoxolone methyl]",Kd (Keap1-BTB domain): 24 nM
restored BRD4 levels,restored BRD4 levels,attenuated,attenuated,NS(=O)(=O)OC[C@@H]1C[C@@H](n2ccc3c(N[C@H]4CCc5ccccc54)ncnc32)C[C@@H]1O [MLN4924],–
–,–,attenuated,attenuated,CC(C)C[C@H](NC(=O)[C@H](Cc1ccccc1)NC(=O)c1cnccn1)B(O)O [bortezomib],–
